KCNQ1 pot = potentiates or activates the human KCNQ1 potassium channel; P51787; CHO-K1 KCNQ1, thallium flux FluxOR fluorescence; hits give high values; B-score at 10 µM; hit rate 0.35% among 310,000; AID 2648;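 active means fluorescence ratio B-score, a plate-corrected score, at least three library SD, with initial intensity B-score within 5 SD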
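assay system = KCNQ1-transfected CHO-K1 cells | medium = assay buffer with matched DMSO | probe or stimulus = depolarizing K+/Tl+ stimulus, K2SO4 and Tl2SO4 each 12.5 mM in 5x stock | dosing = single dose | incubation = dye 90 min, compound 20 min, room temperature | detection = kinetic FluxOR fluorescence, 10 s baseline plus 110 s post-stimulus | evaluation = ratio B score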
KCNK9 block = human KCNK9 channel inhibition; Q9NPC2; HEK293 KCNK9, FluxOR thallium flux fluorescence; hits give low values; B-score at 10 µM; hit rate 1.2% among 310,000; AID 488922;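 active means ratio B-score over 3 SD below the library mean, with starting fluorescence within 5 SD of its mean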;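 further: negative B-score means less thallium flux so channel inhibition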
Target sequence (Q9NPC2 whole entry, looked up): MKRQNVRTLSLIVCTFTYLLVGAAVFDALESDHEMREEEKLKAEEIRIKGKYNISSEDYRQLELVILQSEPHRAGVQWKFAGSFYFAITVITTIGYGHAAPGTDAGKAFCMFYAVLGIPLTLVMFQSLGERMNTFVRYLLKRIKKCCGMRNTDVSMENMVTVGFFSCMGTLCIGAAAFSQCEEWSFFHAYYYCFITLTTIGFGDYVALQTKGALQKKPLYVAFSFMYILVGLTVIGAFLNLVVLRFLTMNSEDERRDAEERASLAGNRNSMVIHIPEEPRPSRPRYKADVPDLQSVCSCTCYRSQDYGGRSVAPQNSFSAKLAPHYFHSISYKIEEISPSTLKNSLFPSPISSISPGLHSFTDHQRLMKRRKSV
hERG rescue = compounds protecting human hERG from proarrhythmic drug block; Q12809; CHO-hERG, FluxOR thallium flux, dofetilide IC70 present; activation (rescue from dofetilide block), less the hit threshold, % at 10 µM; hit rate 0.51% among 310,000;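 active means activation above the mean of controls blocked by dofetilide plus 5 SD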;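 further: thallium influx through hERG after potassium depolarization seen as dye fluorescence rise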
KCNQ1 block = human KCNQ1 channel inhibition; B-score at 10 µM; hit rate 1.3% among 310,000; AID 2642; CHO-K1 KCNQ1, FluxOR thallium flux fluorescence; hits give high values; P51787;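 active means compounds whose thallium flux B-score, printed positive for inhibition, exceeds three library SD while starting fluorescence stays within three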;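 further: channel opened by potassium depolarization with thallium stimulus after 20 min compound exposure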
Kir21 block = blocks the mouse Kir2.1 inward-rectifier potassium channel; HEK293-Kir2.1, FluxOR thallium flux fluorescence; hits give low values; B-score at 10 µM; hit rate 0.85% among 310,000; AID 1672;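 active means fluorescence ratio B-score at or below minus 3 SD of library scores, with starting-brightness B-score within 2 SD, cut at about -4.2 in these data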;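 further: channel flux triggered by added potassium and thallium sulfate stimulus; B-score of peak minus minimum fluorescence over baseline after thallium stimulus; more negative B-score means stronger Kir2.1 block with less thallium influx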
KCNK3 block = human KCNK3 channel inhibition, primary screen; CHO-KCNK3 thallium flux, FluxOR fluorescence; hits give low values; B-score at 10 µM; hit rate 0.84% among 340,000; AID 602410;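 active means B-score under library mean minus 4 SD, starting fluorescence ratio at most library mean plus 5 SD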;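 further: more negative B-score means stronger inhibition of thallium flux through KCNK3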
Starred values were filed as active, the others as inactive; i = inactive; . = no result given. Only some compounds are listed: those with a hit (about 3.8% of all), similar ones and a draw of the others.

SMILES	KCNQ1 pot	KCNK9 block	hERG rescue	KCNQ1 block	Kir21 block	KCNK3 block
Cc1cc(NC(=O)CSc2nc3ccccc3n2CCC#N)no1	i	i	4.9*	i	0.41	i
Cc1ccc(CN(CC(O)COc2cccc3[nH]cc(C)c23)C(C)(C)C)cc1 (centres undefined)	i	i	-7	i	-1.9	i
O=C(Nc1ccc(Cl)c([N+](=O)[O-])c1)C(Sc1ccccc1)c1ccccc1 (centres undefined)	i	i	-17	11*	1.4	i
COc1cc(/C=C2\SC(=S)N(C(Cc3ccccc3)C(=O)O)C2=O)ccc1O (centres undefined)	i	i	-20	i	-4.5*	i
CCCCc1c(C)nc2nc(SCc3ccc(Cl)cc3)[nH]n2c1=O	i	i	-5	6*	-2	i
C(=N\NC(=Nc1ccccc1)c1ccccn1)/c1ccccn1	i	i	-3	i	1	i
CCOc1cc(/C=C2\C(=O)ON=C2C)ccc1OCc1ccccc1	i	i	-7	i	1.1	i
COc1cccc2sc(Nc3nc(-c4cc5ccccc5oc4=O)cs3)nc12	i	-7.3*	-1	i	0.93	i
Cc1cccc2c(CC(=O)Nc3ccccc3)noc12	i	i	0	i	-0.84	i
CCn1cnc2cc(NC(=O)COc3ccc(C)cc3)ccc21	.	.	.	.	.	i
CCCC(=O)c1ccc(-c2ccccc2)cc1	i	-7.4*	-1	i	0.01	i
Cc1nn(Cc2ccc(C(=O)NC3CCCCC3)o2)c(C)c1Br	i	i	-16	6*	-0.59	i
CCOc1ccccc1NC(=O)CSc1nccn1-c1ccccc1	i	i	-15	i	-7*	i
N#CC1=C(SCc2ccccc2)NC(=O)CC1c1ccccc1 (centres undefined)	i	i	-8	i	-11*	i
Cc1ccc(C)c(N(C(=O)c2csnn2)C(C(=O)NC2CCCCC2)c2cccnc2)c1 (centres undefined)	i	i	-2	i	1.4	i
CCN1CCN(CCCOc2ccc(-c3ccccc3)cc2)CC1	i	i	-16	i	-4.7*	.
Cc1ccc(-c2cnc(NC(=O)c3cccc(Br)c3)s2)c(C)c1	i	i	-20	i	1.6	i
CC(C)Cn1c(SCC(=O)N2CCCc3ccccc32)nc2ccccc2c1=O	i	i	-10	6*	-0.05	.
O=c1[nH]cnc2scc(-c3ccccc3)c12	i	i	-7	i	-0.55	i
C/C(=N\NC(=O)C1(C)CC1(Br)Br)c1cccc(NC(=O)C2CCC2)c1 (centres undefined)	i	-7.4*	-11	i	0.55	i
CC(=O)c1c(C)nn(-c2ccccc2)c1C	i	i	-11	i	-0.64	i
O=C(NC1CCCC1)c1ccc(Br)o1	i	i	4.6*	i	-0.51	i
Cc1cccc(NC(=S)N/N=C2\CC(C)(C)Oc3ccc(O)cc32)c1	i	i	6.5*	i	-0.88	i
CCOC(=O)N1CCC(N(CCN(C)C)C(=S)Nc2ccccc2OCC)CC1	i	i	-2	i	0.08	i
CC(=O)c1ccc(NC(=O)COC(=O)C2C3CC4OC(=O)C2C4C3)cc1 (centres undefined)	i	i	-6	i	1.4	i
SMILES	KCNQ1 pot	KCNK9 block	hERG rescue	KCNQ1 block	Kir21 block	KCNK3 block
CC1(C)CC[C@]2(CO)[C@@H](O)C[C@]3(C)C(=CCC4[C@@]5(C)CC[C@H](O)C(C)(C)C5CC[C@]43C)[C@@H]2C1 (some centres undefined)	34*	i	0	i	0.6	.
COc1cc(CC(=O)OCC(=O)NC2CCCC2)cc(OC)c1OC	.	.	.	.	.	i
CNc1ccccc1C(C)(C)c1cc(-c2cccc([N+](=O)[O-])c2)no1	i	i	1	i	0.11	i
CC(C)(C)C(=O)NC(=S)NNC(=O)C(c1ccccc1)c1ccccc1	31*	i	-8	i	-1.4	i
COc1ccc(CN2CCN(C3CCC3)CC2CCO)c(F)c1 (centres undefined)	i	i	-2	i	-0.45	i
COc1ccc(/C=N/NC(=O)c2cc(-c3ccc(C)cc3C)nc3ccccc23)cc1COC(C)=O	i	i	-7	i	-0.01	-8.8*
CC(=O)c1ccc(OCCCC(=O)Nc2cccc(-c3nn[nH]n3)c2)cc1	i	i	0	i	-0.47	i
CCOc1ccc(NC(=O)CCc2nnc3ccc(N4CCC5(CC4)OCCO5)nn23)cc1	i	i	-6	i	0.06	i
O=C(CNC(=O)c1ccc(Br)o1)NCc1ccccc1	i	i	-8	i	0.69	i
Cc1ccc(NC(=S)Nc2ccc(Cl)c(Cl)c2)c(OC(F)F)c1	i	i	-35	9*	-2.6	i
COc1ccc(S(=O)(=O)N2CCN(C(=O)c3ccc4ccccc4n3)CC2)cc1	.	.	.	.	.	i
CN(c1ccccc1)c1nccc(=O)[nH]1	i	i	-8	i	1	i
CCOC(=O)c1c(C)[nH]c(C(=O)OC(C)C(=O)NC2CCCCC2C)c1C (centres undefined)	.	.	.	.	.	i
Cc1ccc(-n2c(SCc3cn4ccsc4n3)nc3ccccc3c2=O)cc1	i	i	-12	7*	-0.01	i
COc1ccc(/C=C/CN2CCCC(CCC(=O)NCc3ccc(F)c(F)c3)C2)cc1 (centres undefined)	i	i	-15	i	-4.9*	i
Cc1cc(C)c2sc(NNC(=O)c3ccc(S(=O)(=O)N4CCc5ccccc5C4)cc3)nc2c1	i	i	-6	7*	0.14	i
O=C(c1ccc(S(=O)(=O)N2CCCCCC2)cc1)N1CCN(c2ccccc2)CC1	i	i	-4	i	0.45	i
COc1ccc(CC(O)COS(N)(=O)=O)cc1 (centres undefined)	i	i	-4	i	-0.31	i
CC(=O)Nc1ccc(S(=O)(=O)NC(C)CCc2ccccc2)cc1 (centres undefined)	i	i	-2	i	-0.69	i
O=C(NC(=S)Nc1ccccc1Cl)c1ccco1	14*	i	12*	i	-0.97	i
